Experimental data from ChEMBL document CHEMBL1138520, “Molecular and conformational determinants of pituitary adenylate cyclase-activating polypeptide (PACAP) for activation of the PAC1 receptor” (J Med Chem, 2009).
Where a SMILES comes first, the peptide text is derived from it. [ ]: non-standard residue; d: D form. Bip = N[C@@H](Cc1ccc(-c2ccccc2)cc1)C(=O)O; Aad = N[C@@H](CCCC(=O)O)C(=O)O

Columns and labels:
[1] = target: T1, Pituitary adenylate cyclase-activating polypeptide type I receptor (Homo sapiens, UniProt P41586); assay: Displacement of [125I]Ac-PACAP27 from human recombinant PAC1 receptor expressed in CHO cells by gamma- counter; type: cell-based
Target sequence in this assay (P41586 whole entry): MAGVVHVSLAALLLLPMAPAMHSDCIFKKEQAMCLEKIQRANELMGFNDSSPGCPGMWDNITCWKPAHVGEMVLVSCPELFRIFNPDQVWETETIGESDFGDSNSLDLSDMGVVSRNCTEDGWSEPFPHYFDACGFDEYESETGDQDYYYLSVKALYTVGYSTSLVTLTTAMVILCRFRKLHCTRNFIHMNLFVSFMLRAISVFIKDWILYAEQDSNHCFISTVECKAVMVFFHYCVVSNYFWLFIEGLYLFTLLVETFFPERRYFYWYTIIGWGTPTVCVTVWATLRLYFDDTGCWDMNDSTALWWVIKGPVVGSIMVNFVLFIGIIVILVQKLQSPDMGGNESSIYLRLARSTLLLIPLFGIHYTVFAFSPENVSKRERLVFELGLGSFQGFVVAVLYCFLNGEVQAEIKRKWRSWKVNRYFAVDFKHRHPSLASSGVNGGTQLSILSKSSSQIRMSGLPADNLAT

[2] = target: T1, Pituitary adenylate cyclase-activating polypeptide type I receptor; assay: Agonist activity at human recombinant PAC1 receptor expressed in CHO cells assessed as PACAP38-induced calcium mobilization by FLIPR assay; type: functional, cell-based
Procedure, shortened: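 CHO cells stably expressing recombinant human PAC1, plated 24 h before assay, loaded with fluo-4 AM for 60 min at 37 °C in the dark, then rinsed into HBSS for 15 min at 37 °C. EC50 and efficacy came from nonlinear regression; 4-10 independent assays in duplicate.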
Target sequence in this assay (P41586 whole entry): as above

[3] = target: T1, Pituitary adenylate cyclase-activating polypeptide type I receptor; assay: Agonist activity at human recombinant PAC1 receptor expressed in CHO cells assessed as PACAP38-induced calcium mobilization by FLIPR assay relative to PACAP38; type: functional, cell-based
Procedure, shortened: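 CHO cells stably expressing recombinant human PAC1, plated 24 h before assay, loaded with fluo-4 AM for 60 min at 37 °C in the dark, then rinsed into HBSS for 15 min at 37 °C. Peptide was added 18 s into a 150 s read (ex 480/em 525 nm), at final concentrations of 1 × 10-12 to 1 × 10^-5 M. Response was normalised to 1 × 10^-5 M PACAP38 on each plate. EC50 and efficacy came from nonlinear regression; 4-10 independent assays in duplicate.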
Target sequence in this assay (P41586 21-468 limits assumed): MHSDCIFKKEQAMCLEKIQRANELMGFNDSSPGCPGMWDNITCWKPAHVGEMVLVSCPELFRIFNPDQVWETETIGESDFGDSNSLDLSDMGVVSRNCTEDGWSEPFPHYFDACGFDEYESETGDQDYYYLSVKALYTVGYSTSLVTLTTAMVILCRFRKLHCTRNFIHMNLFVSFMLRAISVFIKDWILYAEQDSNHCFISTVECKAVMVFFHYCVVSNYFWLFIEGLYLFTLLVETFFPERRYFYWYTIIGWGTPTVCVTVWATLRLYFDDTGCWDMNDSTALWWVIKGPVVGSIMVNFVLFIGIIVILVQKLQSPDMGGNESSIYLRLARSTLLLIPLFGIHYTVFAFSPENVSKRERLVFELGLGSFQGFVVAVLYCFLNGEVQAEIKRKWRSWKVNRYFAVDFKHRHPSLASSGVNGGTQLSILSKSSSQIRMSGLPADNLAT

SMILES	IC50 [1] [nM]	EC50 [2] [nM]	Emax [3] [%]
CC[C@H](C)[C@H](NC(=O)CNC(=O)[C@H](CC(=O)O)NC(=O)[C@H](CO)NC(=O)[C@@H](N)Cc1cnc[nH]1)C(=O)N[C@@H](Cc1ccc(-c2ccccc2)cc1)C(=O)N[C@H](C(=O)N[C@@H](CC(=O)O)C(=O)N[C@@H](CO)C(=O)N[C@@H](Cc1ccc(O)cc1)C(=O)N[C@@H](CO)C(=O)N[C@@H](CCCNC(=N)N)C(=O)N[C@@H](Cc1ccc(O)cc1)C(=O)N[C@@H](CCCNC(=N)N)C(=O)N[C@@H](CCCCN)C(=O)N[C@@H](CCC(N)=O)C(=O)N[C@@H](CCSC)C(=O)N[C@@H](C)C(=O)N[C@H](C(=O)N[C@@H](CCCCN)C(=O)N[C@@H](CCCCN)C(=O)N[C@@H](Cc1ccc(O)cc1)C(=O)N[C@@H](CC(C)C)C(=O)N[C@@H](C)C(=O)N[C@@H](C)C(=O)N[C@H](C(=O)N[C@@H](CC(C)C)C(=O)NCC(=O)N[C@@H](CCCCN)C(=O)N[C@@H](CCCNC(=N)N)C(=O)N[C@@H](Cc1ccc(O)cc1)C(=O)N[C@@H](CCCCN)C(=O)N[C@@H](CCC(N)=O)C(=O)N[C@@H](CCCNC(=N)N)C(=O)N[C@H](C(=O)N[C@@H](CCCCN)C(=O)N[C@@H](CC(N)=O)C(=O)N[C@@H](CCCCN)C(N)=O)C(C)C)C(C)C)C(C)C)[C@@H](C)O (H-HSDGI[Bip]TDSYSRYRKQMAVKKYLAAVLGKRYKQRVKNK-NH2)	5.4	1.1	105
CC[C@H](C)[C@H](NC(=O)CNC(=O)[C@H](CC(N)=O)NC(=O)[C@H](CO)NC(=O)[C@@H](N)Cc1cnc[nH]1)C(=O)N[C@@H](Cc1ccccc1)C(=O)N[C@H](C(=O)N[C@@H](CC(=O)O)C(=O)N[C@@H](CO)C(=O)N[C@@H](Cc1ccc(O)cc1)C(=O)N[C@@H](CO)C(=O)N[C@@H](CCCNC(=N)N)C(=O)N[C@@H](Cc1ccc(O)cc1)C(=O)N[C@@H](CCCNC(=N)N)C(=O)N[C@@H](CCCCN)C(=O)N[C@@H](CCC(N)=O)C(=O)N[C@@H](CCSC)C(=O)N[C@@H](C)C(=O)N[C@H](C(=O)N[C@@H](CCCCN)C(=O)N[C@@H](CCCCN)C(=O)N[C@@H](Cc1ccc(O)cc1)C(=O)N[C@@H](CC(C)C)C(=O)N[C@@H](C)C(=O)N[C@@H](C)C(=O)N[C@H](C(=O)N[C@@H](CC(C)C)C(N)=O)C(C)C)C(C)C)[C@@H](C)O	284	140	91.2
CC[C@H](C)[C@H](NC(=O)CNC(=O)[C@H](CC(=O)O)N(C)C(=O)[C@H](CO)NC(=O)[C@@H](N)Cc1cnc[nH]1)C(=O)N[C@@H](Cc1ccccc1)C(=O)N[C@H](C(=O)N[C@@H](CC(=O)O)C(=O)N[C@@H](CO)C(=O)N[C@@H](Cc1ccc(O)cc1)C(=O)N[C@@H](CO)C(=O)N[C@@H](CCCNC(=N)N)C(=O)N[C@@H](Cc1ccc(O)cc1)C(=O)N[C@@H](CCCNC(=N)N)C(=O)N[C@@H](CCCCN)C(=O)N[C@@H](CCC(N)=O)C(=O)N[C@@H](CCSC)C(=O)N[C@@H](C)C(=O)N[C@H](C(=O)N[C@@H](CCCCN)C(=O)N[C@@H](CCCCN)C(=O)N[C@@H](Cc1ccc(O)cc1)C(=O)N[C@@H](CC(C)C)C(=O)N[C@@H](C)C(=O)N[C@@H](C)C(=O)N[C@H](C(=O)N[C@@H](CC(C)C)C(=O)NCC(=O)N[C@@H](CCCCN)C(=O)N[C@@H](CCCNC(=N)N)C(=O)N[C@@H](Cc1ccc(O)cc1)C(=O)N[C@@H](CCCCN)C(=O)N[C@@H](CCC(N)=O)C(=O)N[C@@H](CCCNC(=N)N)C(=O)N[C@H](C(=O)N[C@@H](CCCCN)C(=O)N[C@@H](CC(N)=O)C(=O)N[C@@H](CCCCN)C(N)=O)C(C)C)C(C)C)C(C)C)[C@@H](C)O	10.4	219	92.5
CC[C@H](C)[C@H](NC(=O)CNC(=O)[C@H](CCCC(=O)O)NC(=O)[C@H](CO)NC(=O)[C@@H](N)Cc1cnc[nH]1)C(=O)N[C@@H](Cc1ccccc1)C(=O)N[C@H](C(=O)N[C@@H](CC(=O)O)C(=O)N[C@@H](CO)C(=O)N[C@@H](Cc1ccc(O)cc1)C(=O)N[C@@H](CO)C(=O)N[C@@H](CCCNC(=N)N)C(=O)N[C@@H](Cc1ccc(O)cc1)C(=O)N[C@@H](CCCNC(=N)N)C(=O)N[C@@H](CCCCN)C(=O)N[C@@H](CCC(N)=O)C(=O)N[C@@H](CCSC)C(=O)N[C@@H](C)C(=O)N[C@H](C(=O)N[C@@H](CCCCN)C(=O)N[C@@H](CCCCN)C(=O)N[C@@H](Cc1ccc(O)cc1)C(=O)N[C@@H](CC(C)C)C(=O)N[C@@H](C)C(=O)N[C@@H](C)C(=O)N[C@H](C(=O)N[C@@H](CC(C)C)C(=O)NCC(=O)N[C@@H](CCCCN)C(=O)N[C@@H](CCCNC(=N)N)C(=O)N[C@@H](Cc1ccc(O)cc1)C(=O)N[C@@H](CCCCN)C(=O)N[C@@H](CCC(N)=O)C(=O)N[C@@H](CCCNC(=N)N)C(=O)N[C@H](C(=O)N[C@@H](CCCCN)C(=O)N[C@@H](CC(N)=O)C(=O)N[C@@H](CCCCN)C(N)=O)C(C)C)C(C)C)C(C)C)[C@@H](C)O (H-HS[Aad]GIFTDSYSRYRKQMAVKKYLAAVLGKRYKQRVKNK-NH2)	12.5	37.6	18.2
CC[C@H](C)[C@H](NC(=O)CNC(=O)[C@H](CC(=O)O)NC(=O)[C@H](CO)NC(=O)[C@@H](N)Cc1cnc[nH]1)C(=O)N[C@H](Cc1ccccc1)C(=O)N[C@H](C(=O)N[C@@H](CC(=O)O)C(=O)N[C@@H](CO)C(=O)N[C@@H](Cc1ccc(O)cc1)C(=O)N[C@@H](CO)C(=O)N[C@@H](CCCNC(=N)N)C(=O)N[C@@H](Cc1ccc(O)cc1)C(=O)N[C@@H](CCCNC(=N)N)C(=O)N[C@@H](CCCCN)C(=O)N[C@@H](CCC(N)=O)C(=O)N[C@@H](CCSC)C(=O)N[C@@H](C)C(=O)N[C@H](C(=O)N[C@@H](CCCCN)C(=O)N[C@@H](CCCCN)C(=O)N[C@@H](Cc1ccc(O)cc1)C(=O)N[C@@H](CC(C)C)C(=O)N[C@@H](C)C(=O)N[C@@H](C)C(=O)N[C@H](C(=O)N[C@@H](CC(C)C)C(=O)NCC(=O)N[C@@H](CCCCN)C(=O)N[C@@H](CCCNC(=N)N)C(=O)N[C@@H](Cc1ccc(O)cc1)C(=O)N[C@@H](CCCCN)C(=O)N[C@@H](CCC(N)=O)C(=O)N[C@@H](CCCNC(=N)N)C(=O)N[C@H](C(=O)N[C@@H](CCCCN)C(=O)N[C@@H](CC(N)=O)C(=O)N[C@@H](CCCCN)C(N)=O)C(C)C)C(C)C)C(C)C)[C@@H](C)O	951	1840	93.2
CC[C@H](C)[C@H](NC(=O)CNC(=O)[C@H](CC(=O)O)NC(=O)[C@H](CO)N(C)C(=O)[C@@H](N)Cc1cnc[nH]1)C(=O)N[C@@H](Cc1ccccc1)C(=O)N[C@H](C(=O)N[C@@H](CC(=O)O)C(=O)N[C@@H](CO)C(=O)N[C@@H](Cc1ccc(O)cc1)C(=O)N[C@@H](CO)C(=O)N[C@@H](CCCNC(=N)N)C(=O)N[C@@H](Cc1ccc(O)cc1)C(=O)N[C@@H](CCCNC(=N)N)C(=O)N[C@@H](CCCCN)C(=O)N[C@@H](CCC(N)=O)C(=O)N[C@@H](CCSC)C(=O)N[C@@H](C)C(=O)N[C@H](C(=O)N[C@@H](CCCCN)C(=O)N[C@@H](CCCCN)C(=O)N[C@@H](Cc1ccc(O)cc1)C(=O)N[C@@H](CC(C)C)C(=O)N[C@@H](C)C(=O)N[C@@H](C)C(=O)N[C@H](C(=O)N[C@@H](CC(C)C)C(=O)NCC(=O)N[C@@H](CCCCN)C(=O)N[C@@H](CCCNC(=N)N)C(=O)N[C@@H](Cc1ccc(O)cc1)C(=O)N[C@@H](CCCCN)C(=O)N[C@@H](CCC(N)=O)C(=O)N[C@@H](CCCNC(=N)N)C(=O)N[C@H](C(=O)N[C@@H](CCCCN)C(=O)N[C@@H](CC(N)=O)C(=O)N[C@@H](CCCCN)C(N)=O)C(C)C)C(C)C)C(C)C)[C@@H](C)O	9.1	110	87.7
